Screening results deposited in PubChem BioAssay by The Scripps Research Institute Molecular Screening Center.
IMP-1 inh-1 = blocks Pseudomonas aeruginosa IMP-1 metallo-beta-lactamase | inhibition, % at 5.6 µM | 290,000 tested, 0.45% active | purified IMP-1, nitrocefin hydrolysis, epi-absorbance fluorescence | AID 1556;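 active means inhibition above the mean plus 3 SD of all compounds in the same screening run, cut at about 4.5% in these data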;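 further: 0% = IMP-1 with DMSO and 100% = DMSO wells lacking enzyme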
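Material – recombinant IMP-1 enzyme, purified · Amount – IMP-1 0.2 nM before substrate addition · Medium – HEPES buffer pH 7.1 with ZnSO4 and Brij 35 · Timing – 25 °C, 15 min preincubation, 25 min reaction · Measured by – plate fluorescence quenching by hydrolysis product, ex 480/em 530 nm · Read-out – percent enzyme inhibition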
VIM-2 inhibitor = blocks Pseudomonas aeruginosa VIM-2 metallo-beta-lactamase. purified VIM-2, nitrocefin hydrolysis, epi-absorbance fluorescence. inhibition, % at 5.6 µM. 290,000 tested, 0.89% active. AID 1527;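 active means inhibition above the mean of all tested compounds plus 3 SD, cutoff set per screening run, cut at about 7.5% in these data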;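 further: red hydrolysis product quenches plate fluorescence so inhibitors raise well fluorescence; 0% = enzyme with DMSO and 100% = DMSO without enzyme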
core dimer inh = blocks dimerization of HCV core protein; TR-FRET GST/Flag-core106 dimerization, 1536-well; inhibition, % at 5 µM; AID 1899; 300,000 tested, 0.33% active;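 active means inhibition above the mean of all tested compounds plus 3 SD, set per screening campaign, cut at about 45% in these data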
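Assay system: GST-tagged and Flag-tagged HCV core protein residues 1-106 / Times: compound-protein-antibody incubation 4 h at 22.5 °C / Signal: time-resolved FRET, ex 340 nm, em 617 and 671 nm / Evaluation: % inhibition based on acceptor/donor emission ratio / Benchmarks: wells lacking GST-core106 and wells with excess unlabelled core106 / Repeats: singlicate, one well per compound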
DNA FID counter = displaces DNA intercalator in HCV helicase counter-screen | DNA fluorescent intercalator displacement, fluorescence | inhibition, % at 7.9 µM | 290,000 tested, 0.17% active; in the data active means inhibition above about 37%;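 further: 0% = vehicle and 100% = reference compound; higher means more ethidium bromide displaced from hairpin DNA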
IMP-1 inh-2 = IMP-1 inhibition, counter-screen for VIM-2 inhibitors | AID 1856 | purified IMP-1, nitrocefin hydrolysis, epi-absorbance fluorescence | inhibition, % at 5.6 µM | 1,300 tested, under 10 active | shares compounds with VIM-2 inhibitor; call rule not given here;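 further: 0% = enzyme with vehicle and 100% = vehicle without enzyme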
VIM-2 FRET inh = inhibits VIM-2 in FRET assay to exclude epi-absorbance artifacts. purified VIM-2, CCF2 FRET substrate hydrolysis. shares compounds with VIM-2 inhibitor. 1,300 tested, 23% active. inhibition, % at 5.6 µM;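 active means inhibition above the mean of all tested compounds plus 3 SD, cut at about 19% in these data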;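 further: 0% = VIM-2 plus DMSO and 100% = no enzyme wells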
TEM-1 inh = blocks E. coli TEM-1 beta-lactamase in VIM-2 selectivity screen; shares compounds with VIM-2 inhibitor; inhibition, % at 5.6 µM; Purified TEM-1, nitrocefin hydrolysis, epi-absorbance fluorescence; 1,300 tested, 3% active;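 active means inhibition above that campaign's mean inhibition plus 3 SD, cut at about 0.46% in these data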;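 further: 0% = TEM-1 with DMSO and 100% = TEM-1 with 100 µM potassium clavulanate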
Target sequence (P62593 whole entry, looked up): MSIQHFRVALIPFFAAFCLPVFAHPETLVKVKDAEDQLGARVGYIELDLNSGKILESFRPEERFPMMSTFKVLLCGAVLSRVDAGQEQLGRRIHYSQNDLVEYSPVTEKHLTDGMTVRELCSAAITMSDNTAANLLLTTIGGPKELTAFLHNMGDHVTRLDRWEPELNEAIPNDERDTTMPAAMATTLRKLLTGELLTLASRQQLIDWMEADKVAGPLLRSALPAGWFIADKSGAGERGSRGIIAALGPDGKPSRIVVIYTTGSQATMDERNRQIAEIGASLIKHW
VIM-2 inh conf = confirmation of P. aeruginosa VIM-2 metallo-beta-lactamase inhibitors. shares compounds with VIM-2 inhibitor. purified VIM-2, nitrocefin hydrolysis, epi-absorbance. inhibition, % at 5.6 µM. 1,300 tested, 96% active;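 active means inhibition of the VIM-2 beta-lactamase enzyme above about 11% from the earlier first-round screen, limit read from the data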;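 further: 0% = VIM-2 with DMSO and 100% = buffer wells without enzyme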
Active calls of the source: *; . = not tested or not shown. Only some compounds are listed: those with a hit (about 1.6% of all), similar ones and a draw of the others.

SMILES	IMP-1 inh-1	VIM-2 inhibitor	core dimer inh	DNA FID counter	IMP-1 inh-2	VIM-2 FRET inh	TEM-1 inh	VIM-2 inh conf
COc1ccccc1C1/C(=C(/O)c2ccccc2)C(=O)C(=O)N1CC(C)C (configuration not stated)	-1	2	-1	-17	.	.	.	.
CCOc1cccc(/C(O)=C2/C(=O)C(=O)N(Cc3ccco3)C2c2ccncc2)c1 (configuration not stated)	-3	3	-1	-10	.	.	.	.
O=[N+]([O-])c1ccc(Cl)c(/C=N/Nc2nc(N3CCOCC3)nc(N3CCOCC3)n2)c1	-2	-2	5	-1	.	.	.	.
O=C(Nc1ccccc1-c1nnn(CC(=O)N2CCCc3ccccc32)n1)c1ccco1	-1	5	13	-12	.	.	.	.
Cc1ccc2nc3c(c(Nc4ccc(O)cc4)c2c1)CCC3	-4	19*	0	-1	-3	-2	-5	32*
CC(C)C1Nc2ccc(C(=O)O)cc2C2C=CCC21 (configuration not stated)	-2	-4	-3	-17	.	.	.	.
COc1ccc(OC)c(Nc2nc(N)nc(CSc3nnc(N)s3)n2)c1	-3	1	3	8	.	.	.	.
Cc1ccc(C(=O)NN2C(=O)/C(=C/c3cn(C)c4ccccc34)SC2=S)cc1	-3	-2	3	-2	.	.	.	.
CN(C)c1ccc(/C=C2\C(=N)N3N=C(CC(=O)N4CCCCC4)SC3=NC2=O)cc1	1	13*	-1	-56	-1	29*	-5	18*
C=C(C)CSc1cc(C)c(C#N)c2nc3ccccc3n12	2	17*	-12	-9	-3	4	-9	21*
COc1cnc(-c2ccccn2)nc1Oc1ccc(Cl)c2ccccc12	-4	39*	2	-9	-4	-30	-6	76*
O=C(O)Cn1c2c(c3ccccc31)CSc1ccc(Cl)cc1-2	2	15*	10	13	0	12	-4	20*
CC1(C)OC2OC(COC(=O)c3ccccc3)C3OC(C)(C)OC3C2O1 (configuration not stated)	-2	-2	-4	-19	.	.	.	.
CC(=O)Nc1cccc(-c2nnc(SCC(=O)n3c4c(c5ccccc53)CCCC4)n2C)c1	-2	15*	15	-9	-4	9	-9	5
COc1ccc(/C=N/NC(=S)Nc2cccc(C(=O)O)c2)cc1OC	-3	13*	-1	-12	-2	5	-3	5
O=C(CSc1nnc(NC(=O)C2CCCCC2)s1)NCc1ccco1	-4	28*	2	-19	-4	62*	-7	43*
Cn1c(C(=O)NC2CCCC2)cc2c(=O)n(C)c3ccccc3c21	-1	18*	3	-23	-3	-3	-6	21*
Cc1noc(C)c1COC(=O)c1cc(F)c(F)cc1Cl	-6	-6	-6	2	.	.	.	.
Cc1ccc(C(=O)NCCN2C3=NC[C@H](C)N3C[C@H]2Cc2ccc(O)cc2)cc1Br	-1	0	-5	9	.	.	.	.
O=C(NC1CCS(=O)(=O)C1)c1ccc(S(=O)(=O)N2CCCCC2)cc1 (configuration not stated)	-2	-1	-1	-5	.	.	.	.
Cc1cccn2c(=O)c3cc(C(=O)NCCN4CCOCC4)n(C)c3nc12	-1	19*	-1	-4	-3	-2	-8	28*
CC(=O)N1CCN(c2ccc(Nc3nc(C)nc4c3oc3ccccc34)cc2)CC1	.	.	-4	.	.	.	.	.
COc1cc(Nc2cc(C)nc3ncnn23)cc(OC)c1	-3	5	-5	-5	.	.	.	.
CS(=O)(=O)N1CCN(Cc2ccc([N+](=O)[O-])cc2)CC1	-1	-3	2	5	.	.	.	.
CC(C)[C@H](Nc1ccc(S(=O)(=O)N2CCOCC2)cc1[N+](=O)[O-])C(=O)OCC(=O)N(C(C)C)C(C)C	-3	-4	-2	-27	.	.	.	.
SMILES	IMP-1 inh-1	VIM-2 inhibitor	core dimer inh	DNA FID counter	IMP-1 inh-2	VIM-2 FRET inh	TEM-1 inh	VIM-2 inh conf
CCCCSc1nc2c(cc1C#N)CCC2	-5	-4	3	3	.	.	.	.
CCCn1c(O)c(C=Nc2ccccc2)sc1=S	-1	2	-4	-2	.	.	.	.
Cc1c(O[C@@H]2O[C@H](CO)[C@@H](O)[C@H](O)[C@H]2O)ccc2c1oc(=O)c1ccccc12	-4	25*	.	-8	-3	0	-8	35*
Cc1nc2ccc(NC(=O)N3CCCCC3)cc2nc1C	-1	0	-2	-13	.	.	.	.
O=C(NCCCn1ccnc1)C(=O)NCC1OCCCN1S(=O)(=O)c1ccc(F)cc1 (configuration not stated)	0	-1	0	0	.	.	.	.
Cc1nn(C)c(C(=O)N2CCc3ccccc32)c1Br	-3	-1	-12	-9	.	.	.	.
Cc1c(OCC(=O)NC2CCN(Cc3ccccc3)CC2)ccc2c3c(c(=O)oc12)CCC3	0	36*	5	15	-3	0	-13	45*
CCN(CC)CCCNc1nc2ccccc2c2nc(-c3ccncc3)nn12	-1	28*	0	29	-3	0	-6	37*
CCOC(=O)CNC(=O)CSc1nc(N(C)C)nc(N2CCOCC2)n1	-1	-2	-4	-7	.	.	.	.
Cc1ccc(C)n1CCN1CCN(C(=O)CSc2nc3ccccc3nc2N2CCOCC2)CC1	-1	16*	10	-16	-3	-5	-8	15*
CN1CCN(c2ccc(NC(=S)NC(=O)c3cccc4ccccc34)cc2)CC1	1	20*	-2	22	-2	-8	-6	29*
CCOC(=O)c1ccc2c(c1)N(CC(=O)N1CCCCC1)C(=O)C(C)(C)O2	1	-1	-1	-25	.	.	.	.
COc1ccc(CCNC(=O)Nc2ccc(F)cc2F)cc1OC	-3	-1	-10	-14	.	.	.	.
Cc1c(OCC(=O)NCCCN2CCOCC2)ccc2c3c(c(=O)oc12)CCC3	-3	25*	10	7	-2	1	-14	37*
COc1ccc(NC(=O)CSc2nncn2N)c(OC)c1	-1	-3	-8	-7	.	.	.	.
Cc1ccc(C)c2[nH]c(=O)c(CCNC(=O)c3ccc(S(=O)(=O)N4CCOCC4)cc3)cc12	-4	-1	-14	-53	.	.	.	.
CN1CCN(c2ccc(NC(=O)COc3cccc4ccccc34)cc2)CC1	-3	28*	-9	14	-3	-5	-4	33*
COc1cc2c(cc1OC)C(c1ccc(-c3ccccc3Cl)o1)=NCC2	-1	19*	3	5	-2	8	-5	28*
CC(Oc1ccc2c3c(c(=O)oc2c1)CCCC3)C(=O)NCCCn1ccnc1 (configuration not stated)	-4	23*	-17	13	-4	-6	-6	40*
